Measurements collected from several papers.
Protocols differ between the studies behind these lines.
PRKCD: Protein kinase C delta type (PRKCD, Homo sapiens, UniProt Q05655)
Palmitoyl-protein thioesterase 1: Palmitoyl-protein thioesterase 1 (Homo sapiens, UniProt P50897)
Transmembrane protease serine 6: Transmembrane protease serine 6 (Homo sapiens, UniProt Q8IU80)

SMILES | target | assay | conditions | quantity | value
C=CC(=O)N1CCC(COCC(=O)N2CCN(c3nc(-c4cnc(N)nc4C(F)F)nc(N4CCOC[C@@H]4C)n3)CC2)CC1 | PRKCD | binding, competition with immobilised ligand | 1 µM | remaining binding | 100%
COc1cc(-c2cncc3c2CN(C)Cc2cc(N4CCNCC4)ccc2-3)cc(OC)c1OC | PRKCD | enzyme activity, inhibitor | 1 µM | remaining activity | 104%
c1coc(CNc2ncnc3[nH]cnc23)c1 | Palmitoyl-protein thioesterase 1 | enzyme activity, inhibitor | 125 µM | inhibition | 8.93%
N=C(N)NCCC[C@H](NC(=O)[C@H](Cc1ccc(I)cc1)NC(=O)[C@H](Cc1cscn1)NC(=O)CCc1ccccc1)C(=O)c1nc2ccccc2s1 | Transmembrane protease serine 6 | enzyme activity, inhibitor | 0.1 µM | remaining activity | 90%
C=C[C@H]1C[N@@]2CC[C@H]1C[C@H]2[C@H](O)c1ccnc2ccc(OC)cc12 | Palmitoyl-protein thioesterase 1 | enzyme activity, inhibitor | 125 µM | inhibition | 18.6%
Cc1cc([C@@H](C)Nc2ccccc2C(=O)O)c2nc(N3CCC(F)(F)CC3)c(C#N)c(=O)n2c1 | Serine/threonine-protein kinase B-raf (BRAF, Homo sapiens, UniProt P15056) | binding, competition with immobilised ligand | 10 µM | remaining binding | 74%
N=C(N)NCCC[C@H](NC(=O)[C@H](Cc1ccc(C(=O)c2ccccc2)cc1)NC(=O)[C@H](Cc1cscn1)NC(=O)CCc1ccccc1)C(=O)c1nc2ccccc2s1 | Transmembrane protease serine 6 | enzyme activity, inhibitor | 0.1 µM | remaining activity | 78%
COc1c(O)cc2c(c1O)[C@@H]1O[C@H](CO)[C@@H](O)[C@H](O)[C@H]1OC2=O | Palmitoyl-protein thioesterase 1 | enzyme activity, inhibitor | 125 µM | inhibition | 7.04%
CC[C@H](NC(=O)[C@H](Cc1cscn1)NC(=O)CCc1ccccc1)C(=O)N[C@@H](CCCNC(=N)N)C(=O)c1nc2ccccc2s1 | Transmembrane protease serine 6 | enzyme activity, inhibitor | 0.1 µM | remaining activity | 20 to 50%
CC(C)C[C@@H](C(=O)N[C@H](C(=O)OC1CCCC1)c1ccccc1)[C@H](O)C(=O)NO | Palmitoyl-protein thioesterase 1 | enzyme activity, inhibitor | 625 µM | inhibition | 8.02%
CCCC[C@H](NC(=O)[C@H](Cc1cscn1)NC(=O)CCc1ccccc1)C(=O)N[C@@H](CCCNC(=N)N)C(=O)c1nc2ccccc2s1 | Transmembrane protease serine 6 | enzyme activity, inhibitor | 0.1 µM | remaining activity | 22%
CNc1ncc2c(/C=C/C(=O)N3CCC(OC)CC3)nn(Cc3cccc(C(F)(F)F)c3)c2n1 | Ribosomal protein S6 kinase alpha-2 (RPS6KA2, Homo sapiens, UniProt Q15349) | enzyme activity, inhibitor, radiometric | 1 µM | remaining activity | 86%
